Several values for one entry are separate records, joined by “and”; a condition that tells them apart may be missing. Identical values can stand only once.
Tests used:
Canis familiaris [1] = species on record: Canis familiaris; test: In vitro electrophysiological evaluation in canine cardiac ventricular muscle reported as % change for conduction time(CT) at 10 uM at 0.1-10 uM concentration range; Minimal (<10% decrease or increase in CT).; format: functional, Canis lupus familiaris, Muscle tissue
Canis familiaris [2] = species on record: Canis familiaris; test: In vitro electrophysiological evaluation in canine cardiac occurred is 100 uM.; format: functional; conditions: Canis lupus familiaris; Heart
Canis familiaris [3] = test: Left ventricular refractory period was determined by intraduodenal administration of 10 mg/kg (low dose) of compound in anesthetized dogs. Value was reported for experiment 1; format: functional, Canis lupus familiaris, Cardiac ventricle
In short: (§1)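 Anesthetized dogs received two intraduodenal doses, the second cumulative (low dose/high dose). Left ventricular FRP and CT were measured 15, 30 and 45 min after dosing. Heart rate and mean blood pressure were taken during nonpacing intervals. Values are percent change from control. The vehicle was 5% dextrose in water/tragacanth. Activity was defined as ≥12% prolongation of FRP or CT.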

Canis familiaris [4] = species on record: Canis familiaris; test: In vitro electrophysiological evaluation in canine cardiac Purkinje fibres reported as percent change Vmax at 10 uM at concentration range of 0.1-100 uM.; format: functional, organism-based; conditions: Canis lupus familiaris, Purkinje fiber
In short: (§2)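 Canine cardiac Purkinje fibres, intracellular microelectrode recording, paced at a basic cycle length of 1 s. APD95 and Vmax read simultaneously. Compound: 10 mM stock in deionized water, diluted into Tyrode's solution, tested over the stated concentration range. Each fibre used once as its own control. Result is % change from control, given at 10 µM or as the maximum with its concentration. M = <10% decrease or an increase in Vmax.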

Canis familiaris [5] = species on record: Canis familiaris; test: In vitro electrophysiological evaluation in canine cardiac Purkinje fibres reported as percent change Vmax at 10 uM at concentration range of 0.1-100 uM; Minimal (<10% decrease or increase in Vmax).; format: functional, organism-based; conditions: Canis lupus familiaris, Purkinje fiber; in short: as §2
Canis familiaris [6] = test: Left ventricular refractory period was determined by intraduodenal administration of 3 mg/kg (low dose) of compound in anesthetized dogs. Value was reported for experiment 2; format: functional, Canis lupus familiaris, Cardiac ventricle; in short: as §1
Canis familiaris [7] = test: Conduction time was determined by intraduodenal administration of 10 mg/kg (low dose) of compound in anesthetized dogs. Value was reported for experiment 1; format: functional, Canis lupus familiaris
In short: (§3)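 Anesthetized dogs; compound given intraduodenally, generally as two doses, the second a cumulative (high) dose. LV functional refractory period and conduction time measured 15, 30 and 45 min after dosing; heart rate and blood pressure measured during nonpacing intervals. Values are % change from control, given per individual animal. Active if FRP or CT prolonged by ≥12%.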

Canis familiaris [8] = species on record: Canis familiaris; test: In vitro electrophysiological activity in canine cardiac occurred is 10 uM.; format: functional, Canis lupus familiaris, Heart
Canis familiaris [9] = test: Left ventricular refractory period was determined by intraduodenal administration of 10 mg/kg (high dose) of compound in anesthetized dogs. Value was reported for experiment 2; format: functional, Canis lupus familiaris, Cardiac ventricle; in short: as §1
Canis familiaris [10] = test: Mean arterial blood pressure was determined by intraduodenal administration of two dosages of 3 mg/kg of compound in anesthetized dogs. Value was reported for experiment 2; format: functional, Canis lupus familiaris
Canis familiaris [11] = test: Conduction time was determined by intraduodenal administration of 30 mg/kg (high dose) of compound in anesthetized dogs. Value was reported for experiment 1; format: functional, Canis lupus familiaris; in short: as §3
Canis familiaris [12] = species on record: Canis familiaris; test: In vitro electrophysiological evaluation in canine cardiac ventricular muscle reported as % change for the functional refractory period (FRP) at 10 uM at concentration range of 0.1-10 uM; set-up: species or system Canis lupus familiaris, Muscle tissue
In short: (§4)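 Canine right ventricle and papillary muscle strips in oxygenated Tyrode's solution, fitted with stimulating and recording electrodes. The extra-stimulus conduction-interval method was adapted for in vitro use. FRP and CT were read from a conduction-interval curve before and after various compound concentrations, and expressed as percent change from control. Compounds were taken from 10 mM deionized-water stock into Tyrode's. Each strip was used once as its own control.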

Canis familiaris [13] = test: Left ventricular refractory period was determined by intraduodenal administration of 30 mg/kg (high dose) of compound in anesthetized dogs. Value was reported for experiment 1; format: functional, Canis lupus familiaris, Cardiac ventricle; in short: as §1
Canis familiaris [14] = test: Conduction time was determined by intraduodenal administration of 10 mg/kg (high dose) of compound in anesthetized dogs. Value was reported for experiment 2; format: functional, Canis lupus familiaris; in short: as §3
Canis familiaris [15] = species on record: Canis familiaris; test: In vitro electrophysiological evaluation in canine cardiac ventricular muscle reported as maximum % change for conduction time(CT) at 0.1-10 uM concentration range; Minimal (<10% decrease or increase in CT).; format: functional, Canis lupus familiaris, Muscle tissue; in short: as §4
Canis familiaris [16] = test: Mean arterial blood pressure was determined by intraduodenal administration of two dosages of 10 mg/kg of compound in anesthetized dogs. Value was reported for experiment 2; format: functional, Canis lupus familiaris; in short: as §1
Canis familiaris [17] = test: Conduction time was determined by intraduodenal administration of 3 mg/kg (low dose) of compound in anesthetized dogs. Value was reported for experiment 2; format: functional, Canis lupus familiaris; in short: as §3
Canis familiaris [18] = test: Heart rate was determined by intraduodenal administration of two dosages of 3 mg/kg of compound in anesthetized dogs. Value was reported for experiment 2; format: functional, Canis lupus familiaris; in short: as §3
Canis familiaris [19] = test: Mean arterial blood pressure was determined by intraduodenal administration of two dosages of 10 mg/kg of compound in anesthetized dogs. Value was reported for experiment 1; format: functional, Canis lupus familiaris; in short: as §1
Canis familiaris [20] = species on record: Canis familiaris; test: In vitro electrophysiological evaluation in canine cardiac Purkinje fibres reported as % change for action potential duration at a concentration of 10 uM; format: functional, Canis lupus familiaris, Purkinje fiber; in short: as §2
Canis familiaris [21] = species on record: Canis familiaris; test: In vitro electrophysiological activity in canine cardiac occurred is 100 uM.; format: functional, Canis lupus familiaris, Heart
Canis familiaris [22] = test: Heart rate was determined by intraduodenal administration of two dosages of 30 mg/kg of compound in anesthetized dogs. Value was reported for experiment 1; format: functional, Canis lupus familiaris; in short: as §3
Canis familiaris [23] = test: Heart rate was determined by intraduodenal administration of two dosages of 10 mg/kg of compound in anesthetized dogs. Value was reported for experiment 1; format: functional, Canis lupus familiaris; in short: as §3
Canis familiaris [24] = species on record: Canis familiaris; test: In vitro electrophysiological evaluation in canine cardiac Purkinje fibres reported as percent change Vmax at 10 uM at concentration range of 0.1-10 uM; Minimal (<10% decrease or increase in Vmax).; format: functional; conditions: Canis lupus familiaris, Purkinje fiber; in short: as §2
Canis familiaris [25] = species on record: Canis familiaris; test: In vitro electrophysiological evaluation in canine cardiac ventricular muscle reported as maximum % change for functional refractory period (FRP) at 0.1-10 uM concentration range; concentration at which it occurred is 10 uM.; set-up: species or system Canis lupus familiaris, Muscle tissue; in short: as §4
Canis familiaris [26] = test: Mean arterial blood pressure was determined by intraduodenal administration of two dosages of 30 mg/kg of compound in anesthetized dogs. Value was reported for experiment 1; format: functional, Canis lupus familiaris; in short: as §1
Canis familiaris [27] = test: Heart rate was determined by intraduodenal administration of two dosages of 10 mg/kg of compound in anesthetized dogs. Value was reported for experiment 2; format: functional, Canis lupus familiaris; in short: as §3
Canis familiaris [28] = species on record: Canis familiaris; test: In vitro electrophysiological evaluation in canine cardiac Purkinje fibres reported as maximum percent change Vmax concentration range of 0.1-10 uM; Minimal (<10% decrease or increase in Vmax).; format: functional; conditions: Canis lupus familiaris; Purkinje fiber; in short: as §2
Canis familiaris [29] = species on record: Canis familiaris; test: In vitro electrophysiological evaluation in canine cardiac Purkinje fibres reported as maximum percent change Vmax concentration range of 0.1-100 uM; conduction block; format: functional; conditions: Canis lupus familiaris; Purkinje fiber; in short: as §2
Canis familiaris [30] = species on record: Canis familiaris; test: In vitro electrophysiological evaluation in canine cardiac ventricular muscle reported as maximum % change for functional refractory period (FRP) at 0.1-100 uM concentration range; concentration at which it occurred is 1 uM; set-up: species or system Canis lupus familiaris, Muscle tissue; in short: as §4
Canis familiaris [31] = species on record: Canis familiaris; test: In vitro electrophysiological evaluation in canine cardiac Purkinje fibres reported as percent change Vmax at 10 uM at concentration range of 0.1-100 uM; Minimal (<10% decrease or increase in V max).; format: functional, organism-based; conditions: Canis lupus familiaris, Purkinje fiber; in short: as §2
Canis familiaris [32] = species on record: Canis familiaris; test: (§5) In vitro electrophysiological evaluation in canine cardiac occurred is 100 uM; format: functional; conditions: Canis lupus familiaris; Heart
Canis familiaris [33] = species on record: Canis familiaris; test: In vitro electrophysiological evaluation in canine cardiac ventricular muscle reported as maximum % change for functional refractory period (FRP) at 0.1-100 uM concentration range; concentration at which it occurred is 100 uM; set-up: species or system Canis lupus familiaris, Muscle tissue; in short: as §4
Canis familiaris [34] = species on record: Canis familiaris; test: In vitro electrophysiological evaluation in canine cardiac ventricular muscle reported as maximum % change for conduction time(CT) at 0.1-100 uM concentration range; Minimal (<10% decrease or increase in CT).; format: functional, Canis lupus familiaris, Muscle tissue; in short: as §4
Canis familiaris [35] = species on record: Canis familiaris; test: (§6) In vitro electrophysiological activity in canine cardiac occurred is 100 uM; format: functional, Canis lupus familiaris, Heart
Canis familiaris [36] = species on record: Canis familiaris; test: In vitro electrophysiological evaluation in canine cardiac ventricular muscle reported as % change for the functional refractory period (FRP) at 10 uM at concentration range of 0.1-100 uM; set-up: species or system Canis lupus familiaris, Muscle tissue; in short: as §4
Canis familiaris [37] = species on record: Canis familiaris; test: In vitro electrophysiological evaluation in canine cardiac ventricular muscle reported as maximum % change for functional refractory period (FRP) at 0.1-100 uM concentration range; concentration at which it occurred is 10 uM; set-up: species or system Canis lupus familiaris, Muscle tissue; in short: as §4
Canis familiaris [38] = species on record: Canis familiaris; test: In vitro electrophysiological evaluation in canine cardiac Purkinje fibres reported as percent change Vmax at 10 uM at concentration range of 1-100 uM; Minimal (<10% decrease or increase in V max).; format: functional; conditions: Canis lupus familiaris, Purkinje fiber; in short: as §2
Canis familiaris [39] = species on record: Canis familiaris; test: In vitro electrophysiological evaluation in canine cardiac Purkinje fibres reported as % change for action potential duration at 10 uM at 1-100 uM concentration range; format: functional, Canis lupus familiaris, Purkinje fiber; in short: as §2
Canis familiaris [40] = species on record: Canis familiaris; test: In vitro electrophysiological evaluation in canine cardiac ventricular muscle reported as maximum % change for conduction time(CT) at 0.1-100 uM concentration range; concentration at which it occurred is 100 uM; format: functional, Canis lupus familiaris, Muscle tissue; in short: as §4
Canis familiaris [41] = species on record: Canis familiaris; test: as §5; format: functional; conditions: Canis lupus familiaris; Heart; remark: listed apart in the source
Canis familiaris [42] = species on record: Canis familiaris; test: as §6; format: functional, Canis lupus familiaris, Heart; remark: listed apart in the source
Canis familiaris [43] = species on record: Canis familiaris; test: In vitro electrophysiological evaluation in canine cardiac ventricular muscle reported as % change for conduction time(CT) at 10 uM at 0.1-100 uM concentration range; Minimal (<10% decrease or increase in CT).; format: functional, Canis lupus familiaris, Muscle tissue

Compound: Cl.O=C1C2CCN(CC2)C1CCCc1ccc(Cl)cc1 (centres undefined)
- CT (Canis familiaris [1]): <10%
- Vmax (Canis familiaris [2]): -12%
- LV FRP (Canis familiaris [3]): 15%
- Vmax (Canis familiaris [4]): -41%
- Vmax (Canis familiaris [5]): < 10%
- LV FRP (Canis familiaris [6]): 5%
- CT (Canis familiaris [7]): 0%
- APD95 (Canis familiaris [8]): 6%
- LV FRP (Canis familiaris [9]): 9%
- Mean blood pressure (Canis familiaris [10]): 20%
- CT (Canis familiaris [11]): 2%
- FRP (Canis familiaris [12]): 39% and 23%
- LV FRP (Canis familiaris [13]): 19%
- CT (Canis familiaris [14]): 13%
- CT (Canis familiaris [15]): <10%
- Mean blood pressure (Canis familiaris [16]): 24%
- CT (Canis familiaris [17]): 3%
- HR (Canis familiaris [18]): -2%
- Mean blood pressure (Canis familiaris [19]): -4%
- APD95 (Canis familiaris [20]): 6%
- APD95 (Canis familiaris [21]): -11% and -18%
- HR (Canis familiaris [22]): -31%
- HR (Canis familiaris [23]): -17%
- Vmax (Canis familiaris [24]): < 10%
- FRP (Canis familiaris [25]): 39% and 23%
- Mean blood pressure (Canis familiaris [26]): 5%
- HR (Canis familiaris [27]): -14%
- Vmax (Canis familiaris [28]): < 10%
- Vmax (Canis familiaris [29]): < 10%

Compound: Cl.O=C(CCC1C(=O)C2CCN1CC2)c1ccc(Cl)c([N+](=O)[O-])c1 (centres undefined)
- FRP (Canis familiaris [30]): 14%
- Vmax (Canis familiaris [31]): < 10%
- Vmax (Canis familiaris [32]): -37% and -42%
- FRP (Canis familiaris [33]): 44%
- CT (Canis familiaris [34]): <10%
- APD95 (Canis familiaris [35]): 11%
- FRP (Canis familiaris [36]): 21% and 14% and 26%
- FRP (Canis familiaris [37]): 21%
- Vmax (Canis familiaris [38]): < 10%
- APD95 (Canis familiaris [39]): 1%
- APD95 (Canis familiaris [20]): 4% and 3%
- CT (Canis familiaris [40]): 14% and 21%
- Vmax (Canis familiaris [41]): -13%
- APD95 (Canis familiaris [42]): 4% and -11%
- CT (Canis familiaris [43]): <10%

Source: ChEMBL document CHEMBL1123566, “Synthesis and cardiac electrophysiological activity of 2- and 3-[(substituted phenyl)alkyl]quinuclidines. Structure-activity relationships” (1987)
